An excerpt weighted towards active compounds, which were near 2.9% of everything screened.
PAX8 inh HTS = lowers PAX8-driven luciferase in RMG-I cells. hit rate 1.2% among 360,000. inhibition, % at 12.6 µM. RMG-I TPO-luciferase reporter, SteadyGlo, 24 h;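 active = mean replicate inhibition at least 60% with every replicate also reaching 60%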;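 also: luciferase light reporting Pax8 driven TPO promoter activity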
GSIS activator = GLuc luminescence reporter in INS-1E cells, primary screen for activators of glucose-dependent secretion of insulin | INS-1E GLuc reporter insulin secretion, 2-3 h | activation, % at 16.6 µM | hit rate 0.61% among 370,000;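 active = lowest replicate activation of at least 40%, so every replicate reaches that level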
CDK5 inh = inhibitors of human CDK5/p35 kinase. inhibition, % at 10 µM. Recombinant CDK5/p35, ADP-Glo luminescence, 60 min. hit rate 0.01% among 330,000;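 active = highest replicate inhibition of at least 50% and at least 75% of replicates reaching 50%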
HIV Env fusion = inhibitors of HIV Env-mediated cell fusion; HeLa-JRFL Env/CEM21 cell fusion, luciferase; inhibition, % at 12.3 µM; hit rate 1.1% among 360,000;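 active = mean replicate inhibition score of at least 50 and every replicate individually at or above 50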
dFosB act = enhances mouse delta FosB homodimer DNA binding | hit rate 0.99% among 340,000 | activation, % at 25 µM | AID 493131 | P13346 | purified delta FosB, TAMRA-CDK5 oligo fluorescence polarization; percent of positive-control signal above neutral wells;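 active = mean activation above about 17%, with every replicate also reaching it, limit read from the data, passing the limit was not always enough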
Target sequence (P13346 whole entry, looked up): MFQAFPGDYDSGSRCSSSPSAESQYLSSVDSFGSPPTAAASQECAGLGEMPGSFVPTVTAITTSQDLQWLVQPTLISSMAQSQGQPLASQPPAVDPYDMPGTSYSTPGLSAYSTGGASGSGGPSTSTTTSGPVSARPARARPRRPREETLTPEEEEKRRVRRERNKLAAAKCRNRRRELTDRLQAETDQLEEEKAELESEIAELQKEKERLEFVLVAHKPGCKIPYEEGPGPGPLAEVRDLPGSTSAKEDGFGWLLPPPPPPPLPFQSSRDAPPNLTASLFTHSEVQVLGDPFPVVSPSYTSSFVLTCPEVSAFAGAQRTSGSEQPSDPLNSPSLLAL
Cneo AK release = Cryptococcus neoformans lysis via adenylate kinase release; C. neoformans lysis, adenylate kinase release luminescence, 4 h; normalised: neutral wells 0, clomiphene wells 100; hit rate 0.2% among 360,000; lysis activity, % at 15 µM;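 active = mean lysis activity across replicates of at least 80%, whatever share of replicates individually reach that level; inactive = mean lysis activity below 80%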
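Material: C. neoformans cells | Amount: Yeast cell density of 5 × 10^6 cells/mL | Medium: Fresh YPD growth medium | Dosing: Single dose | Times: Static 4 h at 37 °C with compound, 1 h detection | Detection: AK luminescence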
Each line names hits and unclear results; the compound was inactive in the other large screens; [ ] = another dose, or the depositor's remark.

Cc1ccc(S(=O)(=O)N(C)C[C@@H]2Oc3ccc(NC(=O)C4CCCCC4)cc3CC(=O)N([C@H](C)CO)C[C@@H]2C)cc1	HIV Env fusion 95[16.7 µM] (no result: PAX8 inh HTS, CDK5 inh, dFosB act)
C[C@@H](NC(=O)C[C@H]1CC[C@@H](NC(=O)C2CC2)[C@H](CO)O1)c1ccccc1	none (no result: CDK5 inh, dFosB act)
O=C(Nc1cccc(F)c1)Nc1cccc(Cl)c1	none
O=C(CCN1CCCCC1)N[C@H]1CC[C@H](CCNC(=O)c2cc(Cl)cc(Cl)c2)O[C@@H]1CO	none (no result: CDK5 inh, dFosB act)
CN(C(=O)c1cccc(NC(=O)Cc2ccc([N+](=O)[O-])cc2)c1)C1CCCCC1	none
CO[C@H]1CN(C)C(=O)c2ccc(NC(C)=O)cc2OC[C@H](C)N(C(=O)c2cnccn2)C[C@H]1C	none (no result: PAX8 inh HTS, CDK5 inh, HIV Env fusion, dFosB act, Cneo AK release)
COc1cccc(NC(=O)c2ccc3c(c2)OCO3)c1	none
S=C1SCN(Cc2ccccc2)CN1Cc1ccccc1	none
Cc1ccc(C(=O)N/C(=C\c2ccc(-c3ccc(Br)cc3)o2)C(=O)NCCCN(C)C)cc1	PAX8 inh HTS 95, dFosB act inconclusive (no result: Cneo AK release)
CCCc1cc(C(=O)NCc2ccc(OC)cc2)no1	HIV Env fusion 84.5
C[C@H](CO)N1C[C@H](C)[C@@H](CN(C)C(=O)CCCN(C)C)OCCCC[C@H](C)Oc2ccc(NC(=O)Cc3ccccc3)cc2C1=O	none (no result: CDK5 inh, dFosB act)
COc1ccc(-c2nc(CC(=O)Nc3cccc(S(=O)(=O)NC4=NCCC4)c3)cs2)cc1	PAX8 inh HTS 74 (no result: HIV Env fusion)
CC1(Cc2ccc(C(F)(F)F)o2)C(=O)Nc2cc(-c3ccc(F)cc3F)ccc21 (stereo not given)	HIV Env fusion 62 (no result: CDK5 inh, dFosB act)
COc1ccc(S(=O)(=O)N(C)C[C@H]2OCCCC[C@@H](C)Oc3ccc(NC(=O)Nc4ccc(C(F)(F)F)cc4)cc3C(=O)N([C@@H](C)CO)C[C@H]2C)cc1	none (no result: CDK5 inh, dFosB act)
COc1ccc(-c2ccc3c(c2)[C@H]2[C@H](CCN2C(=O)C2CCC2)[C@H](CO)N3C)cc1	none (no result: CDK5 inh, dFosB act, Cneo AK release)
Cc1ccc(S(=O)(=O)Nc2ccc3c(c2)CC(=O)N([C@@H](C)CO)C[C@@H](C)[C@@H](CN(C)Cc2ccc(-c4ccccc4)cc2)O3)cc1	none (no result: PAX8 inh HTS, CDK5 inh, dFosB act)
CC1(Cc2cccc(F)c2)C(=O)Nc2ccc(-c3cccnc3)cc21 (stereo not given)	none (no result: CDK5 inh, dFosB act)
CC(C)CC#Cc1ccc2c(c1)O[C@H](CN(C)S(=O)(=O)c1ccc(F)cc1)[C@H](C)CN([C@H](C)CO)S2(=O)=O	PAX8 inh HTS 99 (no result: CDK5 inh, dFosB act)
CC1=NN(C(=O)c2ccccc2)C(O)(c2ccc(Br)cc2)C1 (stereo not given)	HIV Env fusion 80 (no result: Cneo AK release)
O=C(NNC1CCN(Cc2ccccc2)CC1)c1ccccc1	GSIS activator 44 (no result: HIV Env fusion)
CC1(Cc2cc(Cl)ccc2C(F)(F)F)C(=O)Nc2ccc(-c3ccc(F)c(Cl)c3)cc21 (stereo not given)	GSIS activator 283 (no result: CDK5 inh, dFosB act)
C[C@@H]1CN([C@H](C)CO)C(=O)c2cc(NS(=O)(=O)c3ccc(F)cc3)ccc2O[C@@H]1CN(C)S(=O)(=O)c1cn(C)cn1	none (no result: PAX8 inh HTS, CDK5 inh, dFosB act, Cneo AK release)
Cc1cc(NC(=O)c2cc(-c3ccccn3)nc3c(Cl)cccc23)no1	none
C[C@@H]1CN([C@@H](C)CO)C(=O)c2cc(NC(=O)Cc3cn(C)c4ccccc34)ccc2O[C@@H]1CN(C)Cc1ccc(-c2ccccc2)cc1	none (no result: PAX8 inh HTS, CDK5 inh, dFosB act, Cneo AK release)
C[C@H](CO)N1C[C@H](C)[C@H](CN(C)Cc2ccc(Cl)c(Cl)c2)Oc2c(NC(=O)Nc3ccccc3)cccc2C1=O	Cneo AK release 90 (no result: CDK5 inh, dFosB act)
Cc1noc(C)c1NC(=O)N(C)C[C@H]1Oc2ncc(C#CCN(C)C)cc2C(=O)N([C@@H](C)CO)C[C@H]1C	none (no result: PAX8 inh HTS, CDK5 inh, dFosB act)
C[C@H](CO)N1C[C@H](C)[C@@H](CN(C)Cc2ccc(-c3ccccc3)cc2)Oc2ccc(NC(=O)C3CC3)cc2CC1=O	PAX8 inh HTS 104 (no result: CDK5 inh, dFosB act)
Cc1ccc(NC(=O)CCNC(=O)c2ccc(Br)cc2)nc1	none
O=C(O)/C=C\c1cccc(-n2nnnc2SCc2ccccc2F)c1	GSIS activator 52.2
C[C@H]1CCCCO[C@H](CN(C)C(=O)Nc2ccc(C(F)(F)F)cc2)[C@@H](C)CN([C@@H](C)CO)C(=O)c2cc(NC(=O)Nc3ccc(F)cc3)ccc2O1	PAX8 inh HTS 84.3, HIV Env fusion 76.7[16.7 µM] (no result: CDK5 inh, dFosB act)
CCCC(=O)Nc1ccc2c(c1)OC[C@H](C)N(CC1CCCC1)C[C@H](C)[C@H](OC)CN(C)C2=O	none (no result: CDK5 inh, dFosB act)
CCCNC(=O)C[C@@H]1C[C@@H]2c3cc(NC(=O)Cc4ccncc4)ccc3O[C@@H]2[C@@H](CO)O1	HIV Env fusion 93[16.7 µM] (no result: CDK5 inh, dFosB act)
Cc1ccc(NC(=O)CN2C(=O)S/C(=C\c3cccn3C)C2=O)cc1	none (no result: PAX8 inh HTS, HIV Env fusion)
O=C(c1ccccc1)C1OC1C(=O)c1ccccc1 (stereo not given)	PAX8 inh HTS 72.0
CCOc1ccc(OCC(=O)Nc2cccc(S(=O)(=O)NC3=NCCC3)c2)cc1	none (no result: HIV Env fusion)
Cc1cccc(NC(=O)[C@H](Cc2c[nH]c3ccccc23)NC(=O)[C@@H]2Cc3ccccc3CN2)c1	dFosB act 22 (no result: PAX8 inh HTS, GSIS activator, HIV Env fusion)

Screening data as filed in PubChem BioAssay.
